This passage reports inhibition and Activity results from ChEMBL document CHEMBL5357040, “Synthesis and migrastatic activity of cytochalasin analogues lacking a macrocyclic moiety” (RSC Med Chem, 2024).

Assay [1] in a line: Inhibition of actin (unknown origin) polymerization at 10 uM by spectrophotometer analysis. Conditions: Homo sapiens. A digest of the protocol: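 Pyrene-labelled actin (0.4 mg mL⁻¹) in G-buffer with compound at 10 μM or DMSO control; polymerization started with 10× actin polymerization buffer. Fluorescence (ex 360 nm, em 420 nm) followed over time until plateau.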
For another assay, the system named is BLM. Briefly: Migrastatic activity against human BLM cells assessed as decrease in cell migration at 10 uM incubated for 24 hrs by spheroid invasion assay. Format: functional, cell-based. A digest of the protocol:
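BLM spheroids formed over 2 days, embedded singly in 1.5 mg mL⁻¹ rat-tail type I collagen (1× DMEM, 1% FBS), polymerized at 37 °C, overlaid with medium; 10 μM treatment. Imaged at 0 and 24 h; invasiveness as spheroid area increase. Three independent experiments, ≥8 spheroids each; one-way ANOVA.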

Assay [2] has as its system HT-1080. Briefly: Inhibition of actin in human HT-1080 cells assessed as effect on actin cytoskeleton at 10 uM incubated for 2 mins by fluorescence microscopic analysis. The class given is cell-based. The method in brief: (§1)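 HT1080 cells on glass-bottom plates stained with SPY650-FastAct; untreated cells imaged every 20 s for 15 min, then compound (10 or 50 μM) added to same well and recorded 15 min at 20 s/frame by fluorescence time-lapse; actin cytoskeleton and morphology assessed from video.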

For assay [3], the system named is HT-1080. Briefly: Inhibition of actin in human HT-1080 cells assessed as effect on actin cytoskeleton at 10 uM incubated for 5 mins by fluorescence microscopic analysis. Format: cell-based. A digest of the protocol:
as §1

Assay [4] deals with HT-1080. The experiment in a line: Effect on cell morphology in human HT-1080 cells at 50 uM incubated for 5 mins by fluorescence microscopic analysis. Format: functional, cell-based. A digest of the protocol: as §1

The structures appear in SMILES notation. The source made the active and inactive calls. The calls are words filed in the database; no cut-off is given here.

For `COC(=O)[C@@]12C(=O)N[C@@H](Cc3ccccc3)[C@@H]1[C@H](C)[C@@](C)(Cl)[C@H](O)[C@@H]2CCOCCc1ccccc1`, the inhibition entry in assay [1] was “Active”.
As to `COC(=O)[C@@]12C(=O)N[C@@H](Cc3ccccc3)[C@@H]1[C@H](C)C(C)=C[C@@H]2CCCOCc1ccccc1`, in the assay on BLM, the result was Active. For the same compound, the inhibition result in assay [1] is “Active”.
With `C=C1[C@@H](C)[C@H]2[C@H](Cc3ccccc3)NC(=O)[C@@]2(C(=O)OC)[C@@H](CCOCCc2ccccc2)[C@@H]1O`, the inhibition entry in the assay with HT-1080 [2] is “inactive”. The inhibition entry (with HT-1080 [3]; in assay [1]) was “Active” each time. Besides, the outcome with BLM and with HT-1080 [4] was Active.
Turning to `C=C1[C@@H](C)[C@H]2[C@H](Cc3ccccc3)NC(=O)[C@]23OC(=O)/C=C/[C@H](O)CCC[C@@H](C)C/C=C/[C@H]3[C@@H]1O`, the inhibition result in the assay with HT-1080 [2] is “Active”. Besides, in the assay on BLM, the result was inactive.
Turning to `CC1=C[C@H](CCOCCc2ccccc2)[C@]2(CO)C(=O)N[C@@H](Cc3ccccc3)[C@@H]2[C@@H]1C`, in the assay on BLM, the outcome was Active. Moreover, the inhibition result in assay [1] is “Active”.
Regarding `C=C1[C@@H](C)[C@H]2[C@H](Cc3ccccc3)NC(=O)[C@]23[C@H](OC(C)=O)/C=C/[C@@](C)(O)C(=O)[C@@H](C)C/C=C/[C@H]3[C@@H]1O`, the inhibition result in the assay with HT-1080 [2] was “Active”. Besides, in the assay on BLM, the result was inactive.
